The target in data set [1] is T1, Mu-type opioid receptor (Homo sapiens, UniProt P35372). Briefly: Agonist activity at human MOR expressed in HEK293T cells assessed as inhibition of forskolin-stimulated cAMP accumulation incubated for 30 mins by Glo-sensor cAMP assay. The data set is classed as functional, cell-based. The essentials:
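HEK293T cells transiently co-transfected with human MOR and a luciferase-based cAMP biosensor. Gαi-mediated cAMP inhibition read by luminescence. EC50 given as pEC50 ± SEM, triplicate runs.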
(Changes in cAMP serve as a functional read-out for many G protein-coupled receptors.)

Data set [2] addresses T1, Mu-type opioid receptor. The experiment in a line: Agonist activity at human MOR expressed in HEK-293T cells assessed as inhibition of forskolin-stimulated cAMP accumulation incubated for 30 mins by Glo-sensor cAMP assay relative to DAMGO. The data set is classed as functional, cell-based. The following applies: HEK293T. The essentials: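 HEK293T cells transiently co-transfected with human MOR and a luciferase-based cAMP biosensor. Gαi-mediated cAMP inhibition read by luminescence. […] EC50 given as pEC50 ± SEM, triplicate runs.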

Data set [3] addresses T1, Mu-type opioid receptor. The experiment in a line: Agonist activity at human MOR receptor expressed in HTLA cells co-expressing TEV-fused-beta-arrestin2 assessed as induction of beta-arrestin2 recruitment by Tango assay relative to DAMGO. In kind it is functional, cell-based. The method in brief:
(§1)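 HTLA cells expressing TEV-fused β-arrestin2 transiently transfected with a human MOR Tango construct. β-arrestin2 recruitment measured. […] Mean pEC50 ± SEM and Emax% ± SEM from triplicate runs.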

A short description of data set [4]: Toxicity in C57BL/6 mouse model assessed as conditioned place preference at 10 mg/kg, IP. In kind it is organism-based. The following applies: in vivo. The method in brief: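 Counterbalanced two-compartment place conditioning in C57BL/6J mice. […] Time on drug-paired side over a 20 min test compared with preconditioning by Welch-corrected t test.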
A short description of data set [5]: Toxicity in C57BL/6 mouse model assessed as charcoal distance travel at 15 mg/kg, sc measured after 3 hrs by gastrointestinal transit assay (reference value: 29.5 +/- 1 cm). The following applies: in vivo. In kind it is organism-based.
Data set [6] concerns the target T1, Mu-type opioid receptor. Briefly: Agonist activity at human MOR receptor expressed in HTLA cells co-expressing TEV-fused-beta-arrestin2 assessed as induction of beta-arrestin2 recruitment by Tango assay. The data set is classed as functional, cell-based. The essentials:
as §1
(In general: Arrestin recruitment assays detect the binding of arrestin to an activated receptor.)

The target of data set [7] is T1, Mu-type opioid receptor. Briefly: Agonist activity at human MOR expressed in CHO-K1 cells co-expressing beta-arrestin2 assessed as beta-arrestin2 EFC recruitment measured after 90 mins by PathHunter assay. The data set is classed as functional, cell-based. The method in brief: (§2)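 CHO-K1 cells stably expressing human μOR grown to confluency and seeded overnight at 37 °C, 5% CO2. 5× dilution series of compound in Opti-MEM added for 90 min at 37 °C. Detection reagent then added for 60 min at room temperature in the dark, and chemiluminescence read.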

Data set [8] addresses T1, Mu-type opioid receptor. Briefly: Agonist activity at human MOR expressed in CHO-K1 cells co-expressing beta-arrestin2 assessed as beta-arrestin2 EFC recruitment measured after 90 mins by PathHunter assay relative to control. The data set is classed as functional, cell-based. The method in brief: as §2
The target of data set [9] is T1, Mu-type opioid receptor. The experiment in a line: Partial agonist activity at human MOR expressed in HEK293T cells co-expressing Galpha-RLuc8:Gbeta:Ggamma-GFP2 assessed as maximal Gi-1 activation measured after 15 mins by BRET assay relative to control. In kind it is functional, cell-based. Conditions: filed as partial agonist.
In data set [10] the target is GABA-A receptor; anion channel (Rattus norvegicus) (UniProt O09028+P15431+P18506+P18508+P19969+P20236+P23574+P23576+P28471+P28473+P30191+P62813+P63079+P63138+Q91ZM7+Q9ES14). The experiment in a line: Partial agonist activity at GABAA receptor in rat brain slice assessed as induction of receptor-mediated inhibitory postsynaptic current at 10 uM by Whole cell electrophysiology. Conditions: filed as partial agonist. In kind it is tissue-based. The essentials:
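Horizontal VTA slices (200 μm) from male Sprague–Dawley rats. Whole-cell voltage clamp at −70 mV, 33 °C, KCl internal. GABAA IPSCs isolated with 10 μM DNQX and evoked by paired pulses every 10 s. Drug (10 μM) bath applied. Mean IPSC amplitude at minutes 4–7 of drug compared with the 4 min baseline.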

Data set [11] concerns the target Voltage-dependent L-type calcium channel subunit alpha-1C (Rattus norvegicus, UniProt P22002). Briefly: Displacement of [3H]Diltiazem from Cav1.2 in rat brain at 10 uM incubated for 120 mins by radiometric scintillation counting analysis. The data set is classed as tissue-based. The following applies: 2 h. On the technique in general: In a radioligand displacement assay an active substance lowers the binding of a labelled ligand.

The target of data set [12] is T1, Mu-type opioid receptor. Briefly: Partial agonist activity at human MOR expressed in HEK293T cells co-expressing Galpha-RLuc8:Gbeta:Ggamma-GFP2 assessed as Galpha-i/o activation measured after TRUPATH assay. The data set is classed as functional, cell-based. Conditions: filed as partial agonist.
Data set [13] concerns the target Mu-type opioid receptor (Mus musculus) (UniProt P42866). Briefly: Partial agonist activity at mouse MOR expressed in HEK293T cells assessed as Nb33 recruitment by BRET assay relative to control. In kind it is functional, cell-based. The essentials: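 HEK293T cells transfected with murine MOR-NanoLuc (1 μg) and Nb33-Venus (4 μg) using PEI and used 48 h later. Cells in PBS given coelenterazine H (5 μM), ligand added at 5 min, BRET read 10 min later. Three-parameter fit; ≥3 independent trials in triplicate.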

[14] abbreviates: HTLA230, filed as partial agonist.

The term EC50 denotes the concentration needed to bring the measured effect to its halfway point. As usually defined, the Emax is the maximal effect, on the per cent scale that the assay sets.

Calls of active or inactive are those of the source. The calls are words filed in the database; no cut-off is given here. Where only a bound is given, the exact number is not on record here.

T1 sequence (P35372 whole entry): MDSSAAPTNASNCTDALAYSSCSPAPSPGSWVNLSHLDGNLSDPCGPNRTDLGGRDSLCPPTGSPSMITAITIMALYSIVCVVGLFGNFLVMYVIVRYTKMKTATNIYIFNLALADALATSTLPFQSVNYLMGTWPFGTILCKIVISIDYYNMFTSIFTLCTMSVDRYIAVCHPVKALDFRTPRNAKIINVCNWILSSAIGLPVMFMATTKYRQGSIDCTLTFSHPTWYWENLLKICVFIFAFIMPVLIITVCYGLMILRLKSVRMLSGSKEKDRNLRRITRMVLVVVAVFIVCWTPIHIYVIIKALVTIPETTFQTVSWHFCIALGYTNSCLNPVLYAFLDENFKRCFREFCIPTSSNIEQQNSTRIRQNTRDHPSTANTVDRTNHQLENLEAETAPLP
Chain of Mu-type opioid receptor (Mus musculus) (P42866 whole entry): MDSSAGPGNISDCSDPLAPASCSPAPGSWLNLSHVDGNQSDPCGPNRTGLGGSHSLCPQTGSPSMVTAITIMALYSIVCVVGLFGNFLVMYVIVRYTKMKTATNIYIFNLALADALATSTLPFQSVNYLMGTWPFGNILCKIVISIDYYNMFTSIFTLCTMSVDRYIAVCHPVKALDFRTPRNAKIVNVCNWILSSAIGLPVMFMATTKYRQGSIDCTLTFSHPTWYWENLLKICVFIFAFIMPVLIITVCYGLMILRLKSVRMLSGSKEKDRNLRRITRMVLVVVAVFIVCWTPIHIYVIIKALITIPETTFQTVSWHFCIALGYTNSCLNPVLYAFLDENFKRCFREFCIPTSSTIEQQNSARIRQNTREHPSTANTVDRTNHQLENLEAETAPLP
Chain of Voltage-dependent L-type calcium channel subunit alpha-1C (P22002 whole entry): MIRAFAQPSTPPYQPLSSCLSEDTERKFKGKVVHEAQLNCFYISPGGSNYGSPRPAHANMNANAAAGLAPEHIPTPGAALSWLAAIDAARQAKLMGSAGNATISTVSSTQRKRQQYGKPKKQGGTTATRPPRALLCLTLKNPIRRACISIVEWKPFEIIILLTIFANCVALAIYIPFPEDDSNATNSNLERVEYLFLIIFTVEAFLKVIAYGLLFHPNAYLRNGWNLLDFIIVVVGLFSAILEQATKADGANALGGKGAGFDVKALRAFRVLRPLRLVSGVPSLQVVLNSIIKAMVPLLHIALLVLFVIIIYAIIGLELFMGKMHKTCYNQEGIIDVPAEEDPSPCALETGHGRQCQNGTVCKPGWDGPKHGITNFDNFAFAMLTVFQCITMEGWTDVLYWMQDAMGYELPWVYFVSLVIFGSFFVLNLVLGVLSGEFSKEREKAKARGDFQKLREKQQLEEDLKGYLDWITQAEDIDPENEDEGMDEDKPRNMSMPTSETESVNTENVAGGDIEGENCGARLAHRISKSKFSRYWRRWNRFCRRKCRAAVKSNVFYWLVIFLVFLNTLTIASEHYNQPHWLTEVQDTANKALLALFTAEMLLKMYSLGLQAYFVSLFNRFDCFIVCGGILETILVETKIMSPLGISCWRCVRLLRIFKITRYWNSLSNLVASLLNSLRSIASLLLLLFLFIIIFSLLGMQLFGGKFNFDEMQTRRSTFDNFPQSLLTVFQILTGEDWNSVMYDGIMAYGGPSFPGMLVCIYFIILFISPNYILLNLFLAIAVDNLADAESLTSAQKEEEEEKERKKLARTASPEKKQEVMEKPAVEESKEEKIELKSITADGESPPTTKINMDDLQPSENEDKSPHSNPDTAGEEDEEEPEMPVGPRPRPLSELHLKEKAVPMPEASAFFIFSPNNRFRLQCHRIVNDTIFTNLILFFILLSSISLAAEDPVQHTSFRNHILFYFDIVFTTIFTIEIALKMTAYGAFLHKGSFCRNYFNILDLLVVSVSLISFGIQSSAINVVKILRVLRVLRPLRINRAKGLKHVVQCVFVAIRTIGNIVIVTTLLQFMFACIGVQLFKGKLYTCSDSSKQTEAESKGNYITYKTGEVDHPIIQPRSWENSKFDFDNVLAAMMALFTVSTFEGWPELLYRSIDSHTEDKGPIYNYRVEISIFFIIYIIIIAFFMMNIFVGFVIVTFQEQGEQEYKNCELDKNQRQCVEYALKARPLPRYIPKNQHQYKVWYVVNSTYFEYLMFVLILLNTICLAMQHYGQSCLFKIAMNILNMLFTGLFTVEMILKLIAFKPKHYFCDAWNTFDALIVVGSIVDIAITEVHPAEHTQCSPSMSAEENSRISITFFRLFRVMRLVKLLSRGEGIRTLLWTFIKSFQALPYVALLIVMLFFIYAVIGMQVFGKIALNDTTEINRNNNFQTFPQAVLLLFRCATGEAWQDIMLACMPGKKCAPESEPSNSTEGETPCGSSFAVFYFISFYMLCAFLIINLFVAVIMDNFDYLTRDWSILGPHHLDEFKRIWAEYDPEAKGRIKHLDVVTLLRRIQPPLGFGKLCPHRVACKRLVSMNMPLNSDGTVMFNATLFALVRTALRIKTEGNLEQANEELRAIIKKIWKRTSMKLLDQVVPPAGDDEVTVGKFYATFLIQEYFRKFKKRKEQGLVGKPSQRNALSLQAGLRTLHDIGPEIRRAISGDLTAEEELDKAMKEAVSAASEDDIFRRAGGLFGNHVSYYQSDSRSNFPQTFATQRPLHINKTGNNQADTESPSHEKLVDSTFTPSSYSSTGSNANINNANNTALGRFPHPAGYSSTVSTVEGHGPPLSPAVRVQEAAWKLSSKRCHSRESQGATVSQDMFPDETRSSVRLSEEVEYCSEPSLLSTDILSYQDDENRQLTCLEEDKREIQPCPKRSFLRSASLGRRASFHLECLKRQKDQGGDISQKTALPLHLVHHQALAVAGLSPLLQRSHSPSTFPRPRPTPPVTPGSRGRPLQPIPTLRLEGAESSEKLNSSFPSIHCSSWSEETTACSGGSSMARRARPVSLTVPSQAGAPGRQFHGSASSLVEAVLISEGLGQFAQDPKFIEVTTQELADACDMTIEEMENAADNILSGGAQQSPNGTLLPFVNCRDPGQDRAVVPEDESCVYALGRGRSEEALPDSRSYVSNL

Turning to `CC[C@@H]1CN2CCc3c([nH]c4ccc(-c5ccoc5)c(OC)c34)[C@@H]2C[C@@H]1/C(=C\OC)C(=O)OC`, the EC50 at Mu-type opioid receptor [1] amounted to 85.9 nM. In addition, the Emax at Mu-type opioid receptor [2] (filed as agonist) is 90.8%; at Mu-type opioid receptor [3] (HTLA230) it was below 20%.
For `CC[C@@H]1CN2CCc3c([nH]c4cccc(C)c34)[C@@H]2C[C@@H]1/C(=C\OC)C(=O)OC`, the EC50 on Mu-type opioid receptor [1] amounted to 82.9 nM. Besides, the Emax on Mu-type opioid receptor [2] (filed as agonist) was 97.1%; at Mu-type opioid receptor [3] (HTLA230), below 20%.
As to `CN1CC[C@]23c4c5ccc(O)c4O[C@H]2[C@@H](O)C=C[C@H]3[C@H]1C5` [MORPHINE], the Activity result in data set [4] is on record as “Toxic”; in [5], 5.07 cm.
As for `CC[C@@H]1CN2CC[C@@]3(O)C(=Nc4cccc(OC)c43)[C@@H]2C[C@@H]1/C(=C\OC)C(=O)OC`, the Emax at Mu-type opioid receptor [2] (filed as agonist) was 95.5%; on Mu-type opioid receptor [3] (HTLA230) it was below 20%.
Turning to `CC[C@@H]1CN2CCc3c([nH]c4ccc(C)c(OC)c34)[C@@H]2C[C@@H]1/C(=C\OC)C(=O)OC`, the EC50 at Mu-type opioid receptor [1] turned out to be 370 nM. Moreover, the Emax on Mu-type opioid receptor [2] (filed as agonist) was 96.5%; at Mu-type opioid receptor [3] (HTLA230) it was below 20%.
`CC[C@@H]1CN2CCc3c([nH]c4c(-c5ccccc5)ccc(OC)c34)[C@@H]2C[C@@H]1/C(=C\OC)C(=O)OC`: the concentration for a half-maximal effect (EC50) on Mu-type opioid receptor [1] was 1110 nM. Further, the Emax at Mu-type opioid receptor [2] (filed as agonist) was 50.4%; on Mu-type opioid receptor [3] (HTLA230) it was below 20%.
For `CC[C@@H]1CN2CC[C@@]3(O)C(=Nc4c(C)ccc(OC)c43)[C@@H]2C[C@@H]1/C(=C\OC)C(=O)OC`, the EC50 at Mu-type opioid receptor [1] turned out to be 11.2 nM. Further, the Emax at Mu-type opioid receptor [2] (filed as agonist) is 69.3%; on Mu-type opioid receptor [3] (HTLA230), below 20%.
Taken in the same sequence, the figures for `CC[C@@H]1CN2CC[C@@]3(O)C(=Nc4ccc(C)c(OC)c43)[C@@H]2C[C@@H]1/C(=C\OC)C(=O)OC` were 30.3 nM, 9.58% and below 20%.
The like results for `CC[C@@H]1CN2CC[C@@]3(O)C(=Nc4c(-c5ccoc5)ccc(OC)c43)[C@@H]2C[C@@H]1/C(=C\OC)C(=O)OC` were, in that order, 1560 nM, 61.8% and below 20%.
Turning to `CC[C@@H]1CN2CCc3c([nH]c4c(C)ccc(OC)c34)[C@@H]2C[C@@H]1/C(=C\OC)C(=O)OC`, the EC50 on Mu-type opioid receptor [1] turned out to be 71.4 nM. Further, the maximum response (Emax) at Mu-type opioid receptor [2] (filed as agonist) was 83.9%; on Mu-type opioid receptor [3] (HTLA230), below 20%.
`CC[C@@H]1CN2CCc3c([nH]c4cccc(OC)c34)[C@@H]2C[C@@H]1/C(=C\OC)C(=O)OC`: the Emax at Mu-type opioid receptor [2] (filed as agonist) is 84.7%; at Mu-type opioid receptor [3] (HTLA230), below 20%.
In the case of `CC[C@@H]1CN2CC[C@@]3(O)C(=Nc4c(-c5ccccc5)ccc(OC)c43)[C@@H]2C[C@@H]1/C(=C\OC)C(=O)OC`, the EC50 at Mu-type opioid receptor [1] was determined as 17500 nM. Further, the Emax on Mu-type opioid receptor [2] and on Mu-type opioid receptor [3] (HTLA230) was below 20% throughout.
Turning to `CC[C@@H]1CN2CC[C@@]3(O)C(=Nc4ccc(-c5ccoc5)c(OC)c43)[C@@H]2C[C@@H]1/C(=C\OC)C(=O)OC`, the concentration for a half-maximal effect (EC50) on Mu-type opioid receptor [1] was 535 nM; at Mu-type opioid receptor [6], 8040 nM. In addition, the Emax on Mu-type opioid receptor [2] (filed as agonist) is 100%; at Mu-type opioid receptor [3] (HTLA230), 31.3%.
Regarding `CC[C@@H]1CN2CCc3c([nH]c4cccc(-c5ccccc5)c34)[C@@H]2C[C@@H]1/C(=C\OC)C(=O)OC`, the EC50 on Mu-type opioid receptor [1] is 83.2 nM. Moreover, the Emax on Mu-type opioid receptor [2] (filed as agonist) is 46.1%; at Mu-type opioid receptor [3] (HTLA230), below 20%.
Consider `CC[C@@H]1CN2CC[C@@]3(O)C(=Nc4ccc(-c5ccccc5)c(OC)c43)[C@@H]2C[C@@H]1/C(=C\OC)C(=O)OC`, for which the EC50 at Mu-type opioid receptor [1] amounted to 104 nM. In addition, the results for the Emax on Mu-type opioid receptor [2] (filed as agonist) and at Mu-type opioid receptor [3] (HTLA230) were 88.7% and below 20%, respectively.
For the compound `CC[C@@H]1CN2CC[C@@]3(O)C(=Nc4cccc(C)c43)[C@@H]2C[C@@H]1/C(=C\OC)C(=O)OC`, the EC50 on Mu-type opioid receptor [1] is 5.25 nM; at Mu-type opioid receptor [6], 10400 nM. The Emax is 108% at Mu-type opioid receptor [2] (filed as partial agonist); 110% at Mu-type opioid receptor [3] (setting [14]); 31% on Mu-type opioid receptor [7]; below 20% on Mu-type opioid receptor [8]; 60% at Mu-type opioid receptor [9]; 20% in [13]. Further, the outcome (in data set [10]; at Mu-type opioid receptor [12]) was Active. In [11], the outcome was Active.
On to `CC[C@@H]1CN2CC[C@@]3(O)C(=Nc4cccc(-c5ccccc5)c43)[C@@H]2C[C@@H]1/C(=C\OC)C(=O)OC`, for which the concentration giving a half-maximal response (EC50) turned out to be 36.2 nM on Mu-type opioid receptor [1] and 19200 nM on Mu-type opioid receptor [6]. The Emax at Mu-type opioid receptor [2] (filed as partial agonist) is 108%; on Mu-type opioid receptor [3] (setting [14]), 283%; on Mu-type opioid receptor [7], 31%; on Mu-type opioid receptor [8] it was below 20%; at Mu-type opioid receptor [9], 60%; in data set [13] it was 20%. The result (in [10]; on Mu-type opioid receptor [12]) was Active. In data set [11], the result was Active.
For the compound `CC[C@@H]1CN2CCc3c([nH]c4ccc(-c5ccccc5)c(OC)c34)[C@@H]2C[C@@H]1/C(=C\OC)C(=O)OC`, at Mu-type opioid receptor [1], the concentration for a half-maximal effect (EC50) stood at 3760 nM. The results for the maximal effect (Emax) on Mu-type opioid receptor [2] (filed as agonist) and on Mu-type opioid receptor [3] (HTLA230) were 73.9% and below 20%, respectively.
Taken in the same sequence, the figures for `CC[C@@H]1CN2CCc3c([nH]c4c(-c5ccoc5)ccc(OC)c34)[C@@H]2C[C@@H]1/C(=C\OC)C(=O)OC` were 186 nM, 78.2% and below 20%.
`CC[C@@H]1CN2CCc3c([nH]c4cccc(-c5ccoc5)c34)[C@@H]2C[C@@H]1/C(=C\OC)C(=O)OC`: the EC50 on Mu-type opioid receptor [1] was found to be 93.7 nM. Also, the Emax on Mu-type opioid receptor [2] (filed as agonist) is 70.2%; on Mu-type opioid receptor [3] (HTLA230), below 20%.

(Values after ChEMBL document CHEMBL5030540 (J Med Chem, 2021).)
